Experimental findings from ChEMBL document CHEMBL1140867, “Photodynamic molecular beacon triggered by fibroblast activation protein on cancer-associated fibroblasts for diagnosis and treatment of epithelial cancers” (J Med Chem, 2009) are described below.

Peptide text beside a SMILES is read from it. * marks the point of attachment. Pyropheophorbide(a) = C=Cc1c(C)c2cc3nc(c4c5[nH]c(cc6nc(cc1[nH]2)C(C)=C6CC)c(C)c5C(=O)C4)[C@@H](CCC(=O)*)[C@@H]3C

Data set [1] deals with HEK293. As to the kind of experiment: Photocytotoxicity against mouse FAP expressing HEK293 cells assessed as reduction of cell viability at 4 uM in presence of 2 J cm'-2 radiation by MTT assay. The format is functional, Homo sapiens. The procedure, abridged:
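HEK-mFAP and HEK-Vector cells, 2.5×10^4 per well, grown 2 days, then incubated 24 h with compound diluted in FBS-free DMEM (DMSO/Tween 80 formulation) at 8 or 4 µM. Cells rinsed and refed, then irradiated with a 670 nm laser at 130 mW cm⁻², 16 s (2 J cm⁻²) or kept dark. Incubated overnight; MTT 2 h, SDS/HCl solubilization, absorbance read at 570 nm.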
In general terms: Tetrazolium assays rely on reduction of a dye to a coloured formazan, in cell work by metabolically active cells.

Substrate in data set [2]: C=Cc1c(C)c2cc3nc(c4c5[nH]c(cc6nc(cc1[nH]2)C(C)=C6CC)c(C)c5C(=O)C4)[C@@H](CCC(=O)N[C@H](C(=O)N[C@@H](CO)C(=O)NCC(=O)N1CCC[C@H]1C(=O)N[C@@H](CC(N)=O)C(=O)N[C@@H](CCC(N)=O)C(=O)N[C@@H](CCC(=O)O)C(=O)N[C@@H](CCC(N)=O)C(=O)N[C@@H](CCCCNOC(=O)CCCN(C)c1ccc(/N=N/c2cccc4nc5ccc(N(CC)CC)cc5[n+](-c5ccccc5)c24)cc1)C(N)=O)[C@@H](C)O)[C@@H]3C
As to the kind of experiment: Activity of mouse FAP assessed as enzyme mediated drug cleavage by measuring increase in fluorescence intensity. The procedure, abridged:
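Purified murine FAP (2 µg) with substrate at 0.1–6 µM in 1 mL 0.12 M NaCl/0.12 M TRIS pH 7.37 (substrate first dissolved in DMSO/Tween 80), 37 °C. Fluorescence followed continuously at ex 650/em 675 nm; excess mFAP (10 µg) added after 1 h. Initial rates (10% depletion), triplicate; Vmax, Km, kcat and kcat/Km from nonlinear Michaelis–Menten fit.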

In the case of `C=Cc1c(C)c2cc3nc(c4c5[nH]c(cc6nc(cc1[nH]2)C(C)=C6CC)c(C)c5C(=O)C4)[C@@H](CCC(=O)N[C@H](C(=O)N[C@@H](CO)C(=O)NCC(=O)N1CCC[C@H]1C(=O)N[C@@H](CC(N)=O)C(=O)N[C@@H](CCC(N)=O)C(=O)N[C@@H](CCC(=O)O)C(=O)N[C@@H](CCC(N)=O)C(=O)N[C@@H](CCCCN)C(N)=O)[C@@H](C)O)[C@@H]3C` ({Pyropheophorbide(a)}-TSGPNQEQK-NH2), the Activity in data set [1] is recorded as 40%.

B1: Prolyl endopeptidase FAP (Mus musculus), P97321 (protein)
chain: MKTWLKTVFGVTTLAALALVVICIVLRPSRVYKPEGNTKRALTLKDILNGTFSYKTYFPNWISEQEYLHQSEDDNIVFYNIETRESYIILSNSTMKSVNATDYGLSPDRQFVYLESDYSKLWRYSYTATYYIYDLQNGEFVRGYELPRPIQYLCWSPVGSKLAYVYQNNIYLKQRPGDPPFQITYTGRENRIFNGIPDWVYEEEMLATKYALWWSPDGKFLAYVEFNDSDIPIIAYSYYGDGQYPRTINIPYPKAGAKNPVVRVFIVDTTYPHHVGPMEVPVPEMIASSDYYFSWLTWVSSERVCLQWLKRVQNVSVLSICDFREDWHAWECPKNQEHVEESRTGWAGGFFVSTPAFSQDATSYYKIFSDKDGYKHIHYIKDTVENAIQITSGKWEAIYIFRVTQDSLFYSSNEFEGYPGRRNIYRISIGNSPPSKKCVTCHLRKERCQYYTASFSYKAKYYALVCYGPGLPISTLHDGRTDQEIQVLEENKELENSLRNIQLPKVEIKKLKDGGLTFWYKMILPPQFDRSKKYPLLIQVYGGPCSQSVKSVFAVNWITYLASKEGIVIALVDGRGTAFQGDKFLHAVYRKLGVYEVEDQLTAVRKFIEMGFIDEERIAIWGWSYGGYVSSLALASGTGLFKCGIAVAPVSSWEYYASIYSERFMGLPTKDDNLEHYKNSTVMARAEYFRNVDYLLIHGTADDNVHFQNSAQIAKALVNAQVDFQAMWYSDQNHGISSGRSQNHLYTHMTHFLKQCFSLSD
The term Km denotes the concentration of substrate that gives half-maximal velocity. As a reminder, the Vmax is the top rate of the reaction or transport when substrate is in excess. As a reminder, the kcat is the maximal rate divided by the concentration of active sites. On to B1, for which, in data set [2], the Michaelis constant (Km) was 1.02 µM, the maximal velocity (Vmax) was found to be 36 pmol/min and the kcat worked out at 0.0292 s⁻¹.
